Assay outcomes (PubChem BioAssay)
The list is not random: actives were taken first. Their share in the collection is about 0.92%.
AF4-AF9 inh = inhibitors of human MLL-AF4/AF9 interaction. P42568. AlphaScreen, biotin-AF4 peptide binding to FLAG-AF9. inhibition, % at 10 µM. hit rate 0.47% among 350,000;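 active = every replicate reaching a set inhibition limit, whatever the replicate mean, cut at about 25% in these data; inconclusive = mean inhibition reaches that limit but some replicates miss it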;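 note: 0% = plate neutral control median and 100% = total signal loss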
RAD52 anneal inh = RAD52 (human) annealing inhibition; P43351; recombinant RAD52 DNA annealing, FRET fluorescence; inhibition, % at 18.7 µM; hit rate 0.46% among 360,000; AID 651710;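 active = every replicate showing at least 50% inhibition; inconclusive = mean inhibition at least 50% but not in every replicate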
Target sequence (P43351 whole entry, looked up): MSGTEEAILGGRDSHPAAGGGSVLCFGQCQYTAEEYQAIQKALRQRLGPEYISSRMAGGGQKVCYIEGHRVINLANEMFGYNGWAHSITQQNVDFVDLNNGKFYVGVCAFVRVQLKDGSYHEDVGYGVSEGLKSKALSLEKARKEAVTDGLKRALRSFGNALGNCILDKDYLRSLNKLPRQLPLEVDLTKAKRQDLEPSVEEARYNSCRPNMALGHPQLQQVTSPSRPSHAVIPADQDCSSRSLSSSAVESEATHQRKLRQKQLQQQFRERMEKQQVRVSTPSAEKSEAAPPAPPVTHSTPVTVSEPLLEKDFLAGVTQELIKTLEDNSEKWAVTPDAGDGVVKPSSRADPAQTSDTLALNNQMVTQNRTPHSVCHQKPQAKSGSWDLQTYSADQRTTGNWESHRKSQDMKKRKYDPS
N-glyco inh = blocks N-linked glycosylation in D54 reporter cells; D54 ERlucT glycosylation luciferase reporter, 24 h; percent of 100 nM tunicamycin response; reporter increase, % at 12.5 µM; hit rate 0.23% among 360,000; AID 588692;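 active = mean luciferase reporter signal, scaled so untreated is 0 and the glycosylation-blocking control 100, at or above a set limit in every replicate; inconclusive = mean reaches the limit but not every replicate does; inactive = mean below the limit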;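 note: luciferase carries N-glycosylation sites so blocking glycosylation raises the light; 0% = median of neutral control wells and 100% = median of 100 nM tunicamycin wells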
FN deposit inh = fibronectin deposition inhibition. AH1F fibroblasts, Alexa488-fibronectin deposition fluorescence, overnight. inhibition, % at 12.6 µM. hit rate 0.086% among 350,000. AID 743247;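 active = mean inhibition across replicates of 30% or more, regardless of how many single replicates reach that level; inconclusive = mean under 30% yet at least half of replicates reach 30%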;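 note: positive control wells lacked labelled fibronectin entirely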
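Measured by – fluorescence 485/525 nm · System – AH1F fibroblast monolayer, labelled fibronectin deposition · Amount – 10000 cells per well · Buffer or medium – serum-reduced DMEM (2% serum) · Doses – single dose, pinned · Also added – fluorescent fibronectin at 24 nM final · Schedule – 1 h cell attachment, overnight exposure to compound and label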
RAD54 branch = RAD54 (human) branch migration inhibition | Q92698 | RAD54 Holliday junction branch migration, FAM/BHQ fluorescence | inhibition, % at 10.4 µM | hit rate 0.14% among 360,000 | AID 602329;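 active = mean normalized replicate activity at least 40 and at least half of replicates scoring 40 or more; inconclusive = only one of the two criteria met; inactive = mean below 40 and under half of replicates reaching 40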;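 note: 0% = median of neutral control wells and 100% = median of positive control wells; inhibitors cause a drop in the FAM fluorescence signal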
Rad54 DNA ctr = DNA binding artifact in Rad54 counter-screen; shares compounds with RAD54 branch; Acridine orange-DNA displacement, fluorescence polarization, 20 min; AC50, µM (doses to about 35 µM), for inactives: at the highest dose activity change, negative = DNA binding; hit rate 8% among 460; AID 651673;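 active = signal drop giving an AC50 within twice the top valid tested concentration of each sample, actives reach about 35 µM in these data; inactive = activity opposite to expected, plus the rest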;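 note: polarization loss reports compound binding to salmon sperm DNA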
* hit, by the source's call; i = inactive; ? = inconclusive; · = not tested or not shown.

SMILES | AF4-AF9 inh | RAD52 anneal inh | N-glyco inh | FN deposit inh | RAD54 branch | others
COC(=O)C[C@H]1CC[C@@H]2[C@@H](COc3ccc(NC(=O)Cc4cccs4)cc3C(=O)N2C)O1 | 2.0 | 4.1 | · | 40.1* | 3.6
COc1ccc(-c2csc(C(NC(C)=O)c3ccccc3)n2)cc1 (centres undefined) | 1.4 | -6.4 | 1.2 | · | 5.2
Cc1cc(OC(=O)c2cc(Cl)ccc2Cl)c([N+](=O)[O-])c(=O)[nH]1 | -3.7 | -0.3 | 2.3 | -5.0 | -8.5
NC(=O)N=Nc1c2[nH]c3ccccc3nc-2c2ccccc12 | · | -10.8 | 94.2* | 18.4 | ?
COc1cc2[nH]c3c(=O)n(CCN(C(C)C)C(C)C)cnc3c2cc1OC | · | · | 3.2 | 4.2 | ? | Rad54 DNA ctr=6.8%
COc1ccccc1-c1cn(CC[C@H]2CC[C@@H](NC(=O)C3CCC3)[C@@H](CO)O2)nn1 | 0.5 | -6.8 | · | · | -4.2
CCOc1ncccc1C(=O)N1CCN(c2cc(Cl)ccc2C)CC1 | 1.4 | -13.5 | 30.2* | -9.0 | ·
CCC(=O)N1CCN(c2ccc(NC(=O)c3ccc([N+](=O)[O-])o3)cc2Cl)CC1 | 5.4 | -2.9 | 0.9 | 59.9* | ·
CCOCCCNCc1ccc(OC)cc1 | · | · | 1.1 | -2.2 | 0.1
CC(=O)c1ccc(NC(=O)C[n+]2cccc(C)c2)cc1 | -0.8 | 2.8 | 0.3 | 1.8 | -9.1
CC(=O)N1[C@@H]2c3ccc(-c4cccnc4)c(=O)n3C[C@@H]2[C@@H](CO)[C@@H]1C(=O)N1CCc2ccccc2C1 | -1.0 | -5.2 | · | · | 4.1
C[C@H](CO)N1C[C@H](C)[C@@H](CN(C)Cc2ccc(C(F)(F)F)cc2)Oc2ccc(NC(=O)Nc3cccc4ccccc34)cc2C1=O | 0.3 | -5.8 | · | 4.5 | 3.8
CC=Cc1ccc2n(c1=O)C[C@@H]1[C@@H](CO)[C@H](C(=O)NCc3ccc4c(c3)OCO4)[C@H]2N1C(=O)C1CC1 (mixture of isomers) | 1.6 | 54.7* | · | · | 3.2
COc1ccc(CCNC(=O)c2cc3c(=O)n4cccc(C)c4nc3n(CCCN3CCOCC3)c2=N)cc1 | -11.4 | -11.8 | 0.2 | -1.4 | 58.8* | Rad54 DNA ctr=-12.3%
CCn1c2ccccc2c2cc(NC(=O)c3cc(OC)c(OC)c(OC)c3)ccc21 | -52.4 | -7.6 | 26.6* | · | 4.9
C[C@@H]1CN([C@H](C)CO)C(=O)Cc2cc(NC(=O)CCN3CCOCC3)ccc2O[C@H]1CN(C)Cc1ccccc1 | 1.9 | -0.9 | · | · | 1.5
CCS(=O)(=O)Nc1ccc2c(c1)C(=O)N(C)C[C@@H](OC)[C@H](C)CN(CCC(F)(F)F)[C@@H](C)CO2 | -2.2 | 0.8 | · | -1.4 | 4.1
CCc1ccc(S(=O)(=O)/N=C2\C=C(Nc3ccc(C(=O)O)cc3)C(=O)c3ccccc32)cc1 | 28.5* | 2.2 | 4.2 | 12.4 | 1.6
O=C(N/N=C\c1ccc(CNS(=O)(=O)c2ccccc2)o1)C(=O)Nc1ccc(F)cc1 | -3.5 | -3.3 | 1.2 | 5.6 | -3.3
CCOCCCn1c(=N)c(C(=O)NCCN2CCOCC2)cc2c(=O)n3cccc(C)c3nc21 | · | · | -1.6 | · | 68.8* | Rad54 DNA ctr=-15.2%
COc1ccccc1CNC(=O)c1cccs1 | · | · | -0.3 | · | 62.8* | Rad54 DNA ctr=10.8%
O=C([C@H]1[C@H](CO)[C@H]2Cn3c(cccc3=O)[C@H]2N1CCC(F)(F)F)N1CCCCC1 | -3.0 | -29.5 | · | · | 10.9
CN1CCN(C(=O)c2ccc3c(c2)N(Cc2cccc(Cl)c2)C(=O)c2ccccc2S3=O)CC1 (centres undefined) | -4.4 | -13.4 | -1.1 | -0.3 | -5.7
CC(=O)Nc1sc2c(c1-c1nc3ccccc3s1)CN(C(C)C)CC2 | -4.2 | i | -15.3 | 1.9 | 67.5* | Rad54 DNA ctr=17.2µM*
COc1ccc(NC(=O)Nc2ccc3c(c2)CC(=O)N([C@H](C)CO)C[C@@H](C)[C@@H](CN(C)C(=O)Nc2ccc4c(c2)OCO4)O3)cc1 | -0.5 | -10.7 | · | · | 1.7
SMILES | AF4-AF9 inh | RAD52 anneal inh | N-glyco inh | FN deposit inh | RAD54 branch | others
Cc1cccn2c(=O)c3cc(C(=O)NCC4CCCO4)c(=N)n(C4CCCCC4)c3nc12 (centres undefined) | -5.0 | -51.7 | 1.2 | -10.0 | ? | Rad54 DNA ctr=-5.2%
C[C@@]12C(=O)Nc3cc(Cl)ccc3C(=O)N1[C@H]1c3ccccc3OC[C@@H]1[C@@H]2c1ccccc1 | · | · | 31.4* | · | -7.9
COc1ccccc1-c1ccc2n(c1=O)C[C@@H]1[C@@H](CO)[C@H](C(=O)NCc3ccccc3F)N[C@H]21 | 0.9 | -6.9 | · | · | 8.6
CCOc1cc2nc(-c3ccc(OC)c(OC)c3)nc(NCCCN3CCOCC3)c2cc1OC | · | · | -2.2 | 13.9 | 84.6* | Rad54 DNA ctr=i
COc1ccc2c3c(n(C)c2c1)[C@@H](CO)N(Cc1ccccc1F)CC31CCN(CC2CC2)CC1 | 32.8* | 26.4 | · | · | ·
CCN(CC)c1ccc(N=Cc2ccc(N(CC)CC)cc2O)cc1 | · | · | 2.5 | 2.3 | ·
CCC(=O)N(C)C[C@@H]1Oc2cc(C#CCOC)ccc2S(=O)(=O)N([C@@H](C)CO)C[C@H]1C | 1.4 | -19.5 | · | -19.6 | 1.8
COc1ccc(-c2ccc3c(c2)[C@@H]2[C@@H](CCN2C(=O)c2ccncc2)[C@@H](CO)N3C)cc1 | -4.6 | 14.7 | · | -2.9 | 8.5
NC(=O)C1=C[C@H](c2coc3ccccc3c2=O)C[C@H](OCCCCO)O1 | -34.7 | -11.6 | 0.8 | 33.2* | 5.0
C[C@@H]1CCCCO[C@@H](CN(C)CC2CC2)[C@H](C)CN([C@@H](C)CO)C(=O)c2cc(NS(C)(=O)=O)ccc2O1 | -1.9 | -7.5 | · | -4.4 | 6.1
CC(C)NC(=O)N(C)C[C@@H]1Oc2ccc(N(C)C)cc2C(=O)N(C)C[C@H]1C | · | · | · | 8.1 | ·
COc1ccc(C2NC(=S)NC3=C2CCCC3=C2SCCS2)cc1 (centres undefined) | -1.8 | -12.3 | 593.4* | 5.7 | -5.8
O=C(NC[C@H]1CC[C@@H]2[C@@H](CN2S(=O)(=O)c2ccccc2[N+](=O)[O-])O1)Nc1ccccc1 | -0.1 | -1.9 | · | · | ·
Nc1ccc(-c2nc3c(ccc4ccccc43)[nH]2)cc1 | 8.1 | -14.1 | 8.4 | -4.2 | 50.3* | Rad54 DNA ctr=-4.8%
CCOc1ccc2nc(NC3=NC(C)(C)C=C(C)N3)nc(C)c2c1 | · | · | -1.5 | 7.2 | 39.2
Cc1cccc2cc3c(N)c(C#N)sc3nc12 | · | · | 10.7 | -18.0 | 70.5* | Rad54 DNA ctr=2.4%
CCOc1ncccc1C(=O)Nc1cc2c(cc1Br)OCCO2 | 0.0 | -22.7 | 41.3* | 3.8 | -1.0
O=C(C1CCCC1)N1CC[C@@H]2[C@H](CO)Nc3ccc(-c4cccc(F)c4)cc3[C@@H]21 | 7.6 | -127.2 | · | 2.2 | ·
C[C@H](CO)N1C[C@H](C)[C@@H](CN(C)S(=O)(=O)c2ccc(F)cc2)OCCCC[C@H](C)Oc2ccc(NS(=O)(=O)c3cn(C)cn3)cc2C1=O | -6.6 | 8.3 | · | -10.7 | 2.5
O=C(C[C@H]1CC[C@@H]2[C@H](COC[C@H](O)CN2C(=O)c2ccccc2)O1)NCc1cccc(F)c1 | -8.9 | 2.5 | · | -4.9 | -1.7
COc1ccc(NC(=O)Nc2ccc3c(c2)C(=O)N([C@@H](C)CO)C[C@H](C)[C@H](CN(C)S(=O)(=O)c2ccc(C)cc2)OCCCC[C@H](C)O3)cc1 | -5.2 | 11.1 | · | · | -8.4
CCn1c(/C=C\c2ccccc2C)nc2ccccc2c1=O | 31.2* | -5.5 | -0.5 | -2.5 | 3.2
COCC(=O)N1CC2(CN(C(C)=O)C2)c2c([nH]c3cc(OC)ccc23)[C@@H]1CO | -1.7 | · | · | · | ·
O=C(NC1CCCCC1)N[C@@H]1CC[C@H](CCNS(=O)(=O)c2ccccc2)O[C@H]1CO | 1.2 | 4.9 | · | · | 0.3
